{
  "source": "ChEMBL document CHEMBL4270554",
  "about": "“Discovery of the cancer cell selective dual acting anti-cancer agent (Z)-2-(1H-indol-3-yl)-3-(isoquinolin-5-yl)acrylonitrile (A131)” (Eur J Med Chem, 2018)",
  "format_in_all_cases": "functional",
  "key": {"[1]": {"test_system": "HGC-27", "assay": "Antiproliferative activity against human HGC27 cells after 72 hrs by MTT assay", "conditions": "HGC-27, 72 h", "method_in_brief": "(§1)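 Cells cultured at 37 °C, 5% CO₂ in medium with 10% FBS and penicillin/streptomycin, used within 12-20 passages. Seeded at 2.5×10^3 cells/well for 24 h, then compound added from DMSO stocks at 200-fold final concentration (final DMSO 0.5% v/v). After 72 h, 0.5 mg/mL MTT for 3 h, formazan dissolved in DMSO, A570 read. IC50 from sigmoidal fit; three independent determinations.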"}, "[2]": {"test_system": "AGS", "assay": "Antiproliferative activity against human AGS cells after 72 hrs by MTT assay", "method_in_brief": "as §1"}, "[3]": {"assay": "Selectivity index, ratio of IC50 for human BJ cells to IC50 for human BJ cells transformed with hTert, small t, shRNAs against p53 and pRb and H-RasV12-ER", "method_in_brief": "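Normal BJ fibroblasts and transformed BJ fibroblasts were grown at 37 °C in 5% CO₂ with 10% FBS, seeded at 2.5×10^3 cells/well for 24 h, then treated for 72 h at 0.5% v/v final DMSO. MTT at 0.5 mg/mL was added for 3 h, formazan was dissolved in DMSO and absorbance read at 570 nm. IC50 came from sigmoidal fits of three independent determinations. The index is normal-cell IC50 over transformed-cell IC50.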"}},
  "data": [
    {"smiles": "N#C/C(=C\\c1cccc2cnccc12)c1c[nH]c2ccccc12", "values": [
      {"measurement": "GI50", "setting": "[1]", "value": 1200, "unit": "nM"},
      {"measurement": "GI50", "setting": "[2]", "value": 1100, "unit": "nM"},
      {"measurement": "Ratio IC50", "setting": "[3]", "value": 8.5}
    ]}
  ]
}
